ChEMBL document CHEMBL1275269, “Cyclization of some carbothioamide derivatives containing antipyrine and triazole moieties and investigation of their antimicrobial activities” (2010)
Calls of active or inactive are those of the source. The rule behind the calls is not given here.

How the values were obtained:
[1] = test system: Escherichia coli; assay: Antibacterial activity against Escherichia coli ATCC 25922 after 18 hrs by agar-well diffusion method; assay type: functional; as to IZ: test concentration or dose not given here
Outline: (§1)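 Microorganisms flood-inoculated onto the surface of Mueller-Hinton agar or Sabouraud dextrose agar, then dried. 5 mm diameter wells cut into the agar with a sterile cork-borer.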

[2] = test system: Klebsiella aerogenes; assay: Antibacterial activity against Enterobacter aerogenes ATCC 13048 after 18 hrs by agar-well diffusion method; assay type: functional; outline: as §1; as to IZ: test concentration or dose not given here
[3] = test system: Yersinia pseudotuberculosis; assay: Antibacterial activity against Yersinia pseudotuberculosis ATCC 911 after 18 hrs by agar-well diffusion method; assay type: functional
Outline: (§2)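 Organisms flood-inoculated onto the agar surface and dried. Five-millimetre wells were cut with a sterile cork-borer, and test substance was delivered into each well.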

[4] = test system: Pseudomonas aeruginosa; assay: Antibacterial activity against Pseudomonas aeruginosa ATCC 43288 after 18 hrs by agar-well diffusion method; assay type: functional; outline: as §1; as to IZ: test concentration or dose not given here
[5] = test system: Staphylococcus aureus; assay: Antibacterial activity against Staphylococcus aureus ATCC 25923 after 18 hrs by agar-well diffusion method; assay type: functional; outline: as §1; as to IZ: test concentration or dose not given here
[6] = test system: Enterococcus faecalis; assay: Antibacterial activity against Enterococcus faecalis ATCC 29212 after 18 hrs by agar-well diffusion method; assay type: functional; outline: as §1; as to IZ: test concentration or dose not given here
[7] = test system: Bacillus cereus; assay: Antibacterial activity against Bacillus cereus 702 after 18 hrs by agar-well diffusion method; assay type: functional; outline: as §1; as to IZ: test concentration or dose not given here
[8] = test system: Mycolicibacterium smegmatis; assay: Antibacterial activity against Mycobacterium smegmatis ATCC 607 after 18 hrs by agar-well diffusion method; assay type: functional; outline: as §1; as to IZ: test concentration or dose not given here
[9] = test system: Candida albicans; assay: Antifungal activity against Candida albicans ATCC 60193 after 18 hrs by agar-well diffusion method; assay type: functional
Outline: (§3)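 Yeast flood-inoculated onto Sabouraud dextrose agar and dried. Five-millimetre wells were cut with a sterile cork-borer, and test substance was delivered into each well.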

[10] = test system: Candida tropicalis; assay: Antifungal activity against Candida tropicalis ATCC 13803 after 18 hrs by agar-well diffusion method; assay type: functional; outline: as §3
[11] = test system: Saccharomyces cerevisiae; assay: Antifungal activity against Saccharomyces cerevisiae RSKK 251 after 18 hrs by agar-well diffusion method; assay type: functional; outline: as §2
[12] = test system: Aspergillus niger; assay: Antifungal activity against Aspergillus niger RSKK 4017 after 18 hrs by agar-well diffusion method; assay type: functional, organism-based; outline: as §1

Row | SMILES | inhibition zone (IZ) [1] [mm] | Activity [2] | inhibition zone (IZ) [3] [mm] | Activity [5] | Activity [6] | Activity [7] | inhibition zone (IZ) [8] [mm] | Activity [9] | Activity [10] | Activity [11] | Activity [12] | inhibition zone (IZ) [2] [mm] | inhibition zone (IZ) [4] [mm] | inhibition zone (IZ) [5] [mm] | inhibition zone (IZ) [6] [mm] | inhibition zone (IZ) [7] [mm] | other results
1 | Cc1c(-n2c(Cc3ccc(Cl)cc3)nn(CC(=O)N/N=c3/scc(-c4ccc(Cl)cc4)n3-c3ccccc3)c2=O)c(=O)n(-c2ccccc2)n1C | 15 | Active | 12 | Active | Active | Active | 10 | Active | Active | Active | Active | – | – | – | – | – | Activity [4]: Active
2 | Cc1c(-n2c(Cc3ccc(Cl)cc3)nn(Cc3nnc(S)o3)c2=O)c(=O)n(-c2ccccc2)n1C | 35 | – | 30 | – | – | – | 38 | Active | Active | Active | Active | 30 | 30 | 30 | 28 | 30 | –
3 | Cc1c(-n2c(Cc3ccc(Cl)cc3)n[nH]c2=O)c(=O)n(-c2ccccc2)n1C | – | Active | – | Active | Active | Active | – | Active | Active | Active | Active | – | – | – | – | – | Activity [1]: Active; Activity [3]: Active; Activity [4]: Active; Activity [8]: Active
4 | Cc1c(-n2c(Cc3ccc(Cl)cc3)nn(Cc3nnc(S)n3Cc3ccccc3)c2=O)c(=O)n(-c2ccccc2)n1C | 35 | – | 30 | – | – | – | 33 | Active | Active | Active | Active | 30 | 30 | 30 | 28 | 30 | –
5 | Cc1c(-n2c(Cc3ccc(Cl)cc3)nn(Cc3nnc(Nc4ccc(F)cc4)s3)c2=O)c(=O)n(-c2ccccc2)n1C | 20 | – | 25 | Active | Active | Active | 25 | Active | Active | Active | Active | 25 | 20 | – | – | – | –
6 | Cc1c(-n2c(Cc3ccc(Cl)cc3)nn(Cc3nnc(NCc4ccccc4)s3)c2=O)c(=O)n(-c2ccccc2)n1C | 25 | – | 25 | Active | Active | Active | 25 | Active | Active | Active | Active | 25 | 30 | – | – | – | –
7 | Cc1c(-n2c(Cc3ccc(Cl)cc3)nn(Cc3nnc(Nc4ccccc4)s3)c2=O)c(=O)n(-c2ccccc2)n1C | 25 | – | 25 | Active | Active | Active | 25 | Active | Active | Active | Active | 25 | 35 | – | – | – | –
8 | CCOC(=O)Cn1nc(Cc2ccc(Cl)cc2)n(-c2c(C)n(C)n(-c3ccccc3)c2=O)c1=O | – | Active | – | Active | Active | Active | – | Active | Active | Active | Active | – | – | – | – | – | Activity [1]: Active; Activity [3]: Active; Activity [4]: Active; Activity [8]: Active
9 | CC1(C)S[C@@H]2[C@H](NC(=O)[C@H](N)c3ccccc3)C(=O)N2[C@H]1C(=O)O [AMPICILLIN] | 10 | – | 18 | – | – | – | – | – | – | – | – | 10 | 18 | 35 | 10 | 15 | –
10 | CN[C@@H]1[C@H](O[C@H]2[C@H](O[C@H]3[C@H](O)[C@@H](O)[C@H](N=C(N)N)[C@@H](O)[C@@H]3N=C(N)N)O[C@@H](C)[C@]2(O)C=O)O[C@@H](CO)[C@H](O)[C@H]1O [STREPTOMYCIN] | – | – | – | – | – | – | 35 | – | – | – | – | – | – | – | – | – | –
11 | Cc1c(-n2c(Cc3ccc(Cl)cc3)nn(CC(=O)NN)c2=O)c(=O)n(-c2ccccc2)n1C | – | Active | – | Active | Active | Active | – | Active | Active | Active | Active | – | – | – | – | – | Activity [1]: Active; Activity [3]: Active; Activity [4]: Active; Activity [8]: Active
12 | Cc1c(-n2c(Cc3ccc(Cl)cc3)nn(Cc3nnc(S)n3-c3ccccc3)c2=O)c(=O)n(-c2ccccc2)n1C | 25 | – | 30 | – | – | – | 34 | Active | Active | Active | Active | 25 | 30 | 25 | 20 | 30 | –
13 | Cc1c(-n2c(Cc3ccc(Cl)cc3)nn(Cc3nnc(S)n3-c3ccc(F)cc3)c2=O)c(=O)n(-c2ccccc2)n1C | 35 | – | 30 | – | – | – | 30 | Active | Active | Active | Active | 30 | 28 | 30 | 28 | 30 | –
14 | Cc1c(-n2c(Cc3ccc(Cl)cc3)nn(CC(=O)NNC(=S)NCc3ccccc3)c2=O)c(=O)n(-c2ccccc2)n1C | 15 | – | 10 | – | – | – | 15 | Active | Active | Active | Active | 10 | 10 | 10 | 8 | 10 | –
15 | Cc1c(-n2c(Cc3ccc(Cl)cc3)nn(CC(=O)NNC(=S)Nc3ccc(F)cc3)c2=O)c(=O)n(-c2ccccc2)n1C | 15 | – | 10 | – | – | – | 15 | Active | Active | Active | Active | 8 | 10 | 10 | 8 | 10 | –
16 | OC(Cn1cncn1)(Cn1cncn1)c1ccc(F)cc1F [FLUCONAZOLE] | – | – | – | – | – | – | – | – | – | – | – | – | – | – | – | – | inhibition zone (IZ) [9]: 25 mm; inhibition zone (IZ) [10]: 25 mm; inhibition zone (IZ) [11]: >25 mm
17 | Cc1c(-n2c(Cc3ccc(Cl)cc3)nn(CC(=O)N/N=c3/scc(-c4ccc([N+](=O)[O-])cc4)n3-c3ccccc3)c2=O)c(=O)n(-c2ccccc2)n1C | 15 | Active | 30 | – | – | – | 25 | Active | Active | Active | Active | – | 20 | 30 | 18 | 20 | –
18 | Cc1c(-n2c(Cc3ccc(Cl)cc3)nn(CC(=O)NNC(=S)Nc3ccccc3)c2=O)c(=O)n(-c2ccccc2)n1C | 10 | Active | 8 | – | – | – | 10 | Active | Active | Active | Active | – | 8 | 8 | 8 | 10 | –
